The source made the active and inactive calls. The rule behind the calls is not given here.
How the values were obtained:
A375P = test: (§1) Antiproliferative activity against human A375P cells assessed as growth inhibition after 24 hrs by MTT assay; format: functional
Outline: (§2)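 A375P cells kept in DMEM with 10% FBS and 1% penicillin/streptomycin at 37 °C under 5% CO2. Cells lifted with 0.05% trypsin–0.02% EDTA, seeded at 5 × 10^3 cells/well and left 24 h before dosing. Test compounds given as a 3-fold serial dilution over 12 points. Viability read by MTT reduction, absorbance at 590 nm.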

HS27 = test: Antiproliferative activity against human HS27 cells assessed as growth inhibition after 24 hrs by MTT assay; format: functional; settings: HS27, 24 h
[1] = as §1; format: functional; outline: as §2
[2] = target: RAF proto-oncogene serine/threonine-protein kinase (Homo sapiens, UniProt P04049); test: Inhibition of C-Raf assessed as [33P]gamma-ATP incorporation into substrate after 40 mins by scintillation counting
Outline: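 Human C-RAF (5–10 mU) in 25 mM Tris pH 7.5, 0.02 mM EGTA, 10 mM Mg acetate, with 0.66 mg/mL myelin basic protein as substrate and [γ-33P]ATP. Reaction started by adding the Mg-ATP mix and run 40 min at room temperature. Stopped with 3% phosphoric acid, spotted on P30 filtermat, washed in 75 mM phosphoric acid and methanol, then scintillation counted.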

[3] = system: Serine/threonine-protein kinase B-raf (Homo sapiens), P15056 [V600E]; test: Inhibition of B-Raf V600E mutant
[4] = target: Serine/threonine-protein kinase mTOR (Homo sapiens, UniProt P42345); test: inhibition of mTOR

Sequence of RAF proto-oncogene serine/threonine-protein kinase (P04049 whole entry): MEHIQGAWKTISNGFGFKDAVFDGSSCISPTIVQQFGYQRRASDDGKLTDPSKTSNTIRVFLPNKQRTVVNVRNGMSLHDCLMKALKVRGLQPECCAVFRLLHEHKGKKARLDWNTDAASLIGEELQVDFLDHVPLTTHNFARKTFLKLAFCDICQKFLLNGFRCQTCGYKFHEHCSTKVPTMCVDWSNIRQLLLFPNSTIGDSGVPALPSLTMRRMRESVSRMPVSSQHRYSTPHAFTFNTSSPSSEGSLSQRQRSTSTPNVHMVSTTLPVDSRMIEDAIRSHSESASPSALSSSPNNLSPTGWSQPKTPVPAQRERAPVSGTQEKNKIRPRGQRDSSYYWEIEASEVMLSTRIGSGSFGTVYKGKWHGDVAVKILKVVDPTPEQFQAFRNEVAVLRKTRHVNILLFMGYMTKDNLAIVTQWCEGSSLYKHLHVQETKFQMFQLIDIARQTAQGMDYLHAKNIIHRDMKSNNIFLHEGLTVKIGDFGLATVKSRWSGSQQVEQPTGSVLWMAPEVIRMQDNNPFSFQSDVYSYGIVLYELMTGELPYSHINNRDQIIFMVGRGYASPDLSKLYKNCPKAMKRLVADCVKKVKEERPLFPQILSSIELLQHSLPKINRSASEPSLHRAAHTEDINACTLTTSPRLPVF
Sequence of Serine/threonine-protein kinase B-raf (Homo sapiens), P15056 [V600E] (P15056 whole entry V600E): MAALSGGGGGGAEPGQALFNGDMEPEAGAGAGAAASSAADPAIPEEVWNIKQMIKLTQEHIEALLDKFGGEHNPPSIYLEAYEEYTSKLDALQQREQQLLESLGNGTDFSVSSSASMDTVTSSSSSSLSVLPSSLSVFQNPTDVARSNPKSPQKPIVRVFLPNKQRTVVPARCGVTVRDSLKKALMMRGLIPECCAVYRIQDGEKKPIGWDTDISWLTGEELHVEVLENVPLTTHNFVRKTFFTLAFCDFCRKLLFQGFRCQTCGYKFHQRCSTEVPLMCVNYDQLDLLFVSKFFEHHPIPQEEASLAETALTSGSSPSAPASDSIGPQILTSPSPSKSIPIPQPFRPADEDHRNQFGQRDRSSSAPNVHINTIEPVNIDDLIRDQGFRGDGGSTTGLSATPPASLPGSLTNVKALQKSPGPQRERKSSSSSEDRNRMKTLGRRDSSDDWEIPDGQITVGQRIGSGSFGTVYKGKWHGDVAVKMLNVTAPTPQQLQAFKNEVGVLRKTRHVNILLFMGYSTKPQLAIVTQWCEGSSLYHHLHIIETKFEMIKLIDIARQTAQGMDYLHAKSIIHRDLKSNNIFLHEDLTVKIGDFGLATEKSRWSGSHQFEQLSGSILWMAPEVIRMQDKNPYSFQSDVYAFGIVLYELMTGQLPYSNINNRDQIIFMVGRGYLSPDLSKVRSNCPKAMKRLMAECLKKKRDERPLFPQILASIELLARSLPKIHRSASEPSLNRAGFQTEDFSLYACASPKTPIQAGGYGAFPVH

GI50 (A375P)	SMILES	GI50 (HS27)	GI50 [1]	also measured
inactive	COc1ccc(Cn2ncc(NC(=O)c3ccc(NC(=O)c4cc(C)on4)cc3C)c2N)cc1	> 30 µM	–	–
–	COc1ccc(Cn2ncc(NC(=O)c3cc(NC(=O)c4cnn(-c5ccc(Cl)cc5)c4C(F)(F)F)ccc3C)c2N)cc1	> 30 µM	> 30 µM	–
–	COc1ccc(Cn2ncc(NC(=O)c3ccc(NC(=O)Nc4cccc(Cl)c4)cc3C)c2N)cc1	> 30 µM	36.5 µM	–
–	COc1ccc(Cn2ncc(NC(=O)c3cc(NC(=O)c4cc(-c5ccc(Cl)cc5)on4)ccc3C)c2N)cc1	> 30 µM	1.39 µM	–
inactive	COc1ccc(Cn2ncc(NC(=O)c3ccc(NC(=O)Nc4nccc(C(F)(F)F)n4)cc3C)c2N)cc1	> 30 µM	–	–
inactive	COc1ccc(Cn2ncc(NC(=O)c3cc(NC(=O)c4ccnc(Cl)c4)ccc3C)c2N)cc1	> 30 µM	–	–
inactive	COc1ccc(Cn2ncc(NC(=O)c3cc(NC(=O)Nc4ccc(C(F)(F)F)cc4C(F)(F)F)ccc3C)c2N)cc1	> 30 µM	–	–
–	COc1ccc(Cn2ncc(NC(=O)c3cc(NC(=O)c4cccc(C(F)(F)F)c4)ccc3C)c2N)cc1	> 30 µM	5.53 µM	IC50 [2]: 0.0224 µM; inhibition [3]: inactive
–	COc1ccc(Cn2ncc(NC(=O)c3ccc(NC(=O)Nc4cccc(C(F)(F)F)c4)cc3C)c2N)cc1	> 30 µM	> 30 µM	–
–	COc1ccc(Cn2ncc(NC(=O)c3cc(NC(=O)Nc4ccc(Cl)cc4)ccc3C)c2N)cc1	> 30 µM	8.73 µM	–
–	COc1ccc(Cn2ncc(NC(=O)c3ccc(NC(=O)c4cc5ccccc5o4)cc3C)c2N)cc1	> 30 µM	> 30 µM	–
inactive	COc1ccc(Cn2ncc(NC(=O)c3ccc(NC(=O)Nc4ccc(Cl)cc4)cc3C)c2N)cc1	> 30 µM	–	–
inactive	COc1ccc(Cn2ncc(NC(=O)c3cc(NC(=O)Nc4c(Cl)cccc4Cl)ccc3C)c2N)cc1	> 30 µM	–	–
inactive	COc1ccc(Cn2ncc(NC(=O)c3cc(NC(=O)Nc4cc(C)no4)ccc3C)c2N)cc1	> 30 µM	–	–
–	COc1ccc(Cn2ncc(NC(=O)c3ccc(NC(=O)c4cc(-c5ccc(Cl)cc5)on4)cc3C)c2N)cc1	> 30 µM	24.9 µM	–
–	COc1ccc(Cn2ncc(NC(=O)c3ccc(NC(=O)Nc4ccc(Cl)c(C(F)(F)F)c4)cc3C)c2N)cc1	> 30 µM	33.2 µM	IC50 [2]: 8.32 µM; inhibition [3]: inactive
–	O=c1cc(N2CCOCC2)oc2c(-c3ccccc3)cccc12 [LY-294002]	–	–	IC50 [4]: 3.02 µM
–	COc1ccc(Cn2ncc(NC(=O)c3ccc(NC(=O)Nc4cc(C(F)(F)F)ccc4N4CCOCC4)cc3C)c2N)cc1	> 30 µM	> 100 µM	–

GI50 (A375P)	SMILES	GI50 (HS27)	GI50 [1]	also measured
inactive	COc1ccc(Cn2ncc(NC(=O)c3cc(NC(=O)c4ccc(-c5cc(C(F)(F)F)ccc5Cl)o4)ccc3C)c2N)cc1	> 30 µM	–	–
–	COc1ccc(Cn2ncc(NC(=O)c3cc(NC(=O)Nc4cccc(Cl)c4)ccc3C)c2N)cc1	> 30 µM	0.21 µM	–
–	CNC(=O)c1cc(Oc2ccc(NC(=O)Nc3ccc(Cl)c(C(F)(F)F)c3)cc2)ccn1 [SORAFENIB]	–	5.58 µM	–
inactive	COc1ccc(Cn2ncc(NC(=O)c3cc(NC(=O)NC4CCCCC4)ccc3C)c2N)cc1	> 30 µM	–	–
inactive	COc1ccc(Cn2ncc(NC(=O)c3ccc(NC(=O)c4cnccn4)cc3C)c2N)cc1	> 30 µM	–	–
–	O=C1Nc2ccc(I)cc2C1=Cc1cc(Br)c(O)c(Br)c1	–	–	IC50 [3]: 0.00386 µM
–	COc1ccc(Cn2ncc(NC(=O)c3ccc(NC(=O)Nc4ccc(Cl)c(Cl)c4)cc3C)c2N)cc1	> 30 µM	4.12 µM	–
inactive	COc1ccc(Cn2ncc(NC(=O)c3cc(NC(=O)c4ncc(-c5ccncc5)s4)ccc3C)c2N)cc1	> 30 µM	–	–
–	Cc1ccc(NC(=O)Nc2ccc(Cl)c(C(F)(F)F)c2)cc1C(=O)Nc1cnn(Cc2ccccc2)c1N	> 30 µM	15.9 µM	–
inactive	COc1ccc(Cn2ncc(NC(=O)c3ccc(NC(=O)c4cnn(-c5ccccc5)c4C(F)(F)F)cc3C)c2N)cc1	> 30 µM	–	–
–	COc1ccc(Cn2ncc(NC(=O)c3cc(NC(=O)c4cc(N5CCN(C)CC5)cc(C(F)(F)F)c4)ccc3C)c2N)cc1	> 30 µM	4.51 µM	IC50 [2]: 0.24 µM; inhibition [3]: inactive
–	COc1ccc(Cn2ncc(NC(=O)c3ccc(NC(=O)Nc4cc(N5CCOCC5)cc(C(F)(F)F)c4)cc3C)c2N)cc1	> 30 µM	51.5 µM	–
–	COc1ccc(Cn2ncc(NC(=O)c3ccc(NC(=O)Nc4cc(-n5cnc(C)c5)cc(C(F)(F)F)c4)cc3C)c2N)cc1	> 30 µM	5.71 µM	–
–	COc1ccc(Cn2ncc(NC(=O)c3cc(NC(=O)c4ccc([N+](=O)[O-])c(C(F)(F)F)c4)ccc3C)c2N)cc1	> 30 µM	27.9 µM	–
–	COc1ccc(Cn2ncc(NC(=O)c3cc(NC(=O)c4cc(-n5cnc(C)c5)cc(C(F)(F)F)c4)ccc3C)c2N)cc1	> 30 µM	11.3 µM	–
–	COc1ccc(Cn2ncc(NC(=O)c3cc(NC(=O)Nc4ccc(C(F)(F)F)cc4)ccc3C)c2N)cc1	> 30 µM	> 30 µM	–
–	COc1ccc(Cn2ncc(NC(=O)c3ccc(NC(=O)c4cc5ccccc5s4)cc3C)c2N)cc1	> 30 µM	> 30 µM	–
–	COc1ccc(Cn2ncc(NC(=O)c3cc(NC(=O)Nc4cc(Cl)c(Cl)cc4Cl)ccc3C)c2N)cc1	> 30 µM	11.4 µM	–

From ChEMBL document CHEMBL1681781, “Structure based design and syntheses of amino-1H-pyrazole amide derivatives as selective Raf kinase inhibitors in melanoma cells” (Bioorg Med Chem, 2011)
